15 compounds from PubChem BioAssay can be followed below.

Inconclusive results are not listed. Calls of active or inactive are those of the source.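 Rule for the calls, unless noted: active = RAM network inhibition above 8.4% in each of two replicates, 3 SD over the compound average; inconclusive = above 8.4% inhibition in only one replicate; inactive = 8.4% inhibition or less in each replicate.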

As usually defined, the viability is a read-out of living cells in per cent, often relative to untreated cells. Usually inhibition stands for the change of the read-out against control, counted positive when it falls.

Test [1] is described as follows: OD615 S. cerevisiae growth inhibition, permissive medium, pilot counter-assay, permissive growth control for S. cerevisiae lifespan shortening project (AID 705;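 active = growth inhibition above 25% in both replicates, a cutoff set 3 SD above the mean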). The following applies: OD615, 24 h, at 10 µM, hits give high values. The essentials: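 Test system: Saccharomyces cerevisiae strain carrying genetically modified DeaD replicative-lifespan system; buffer or medium: SC raffinose/galactose permissive medium; dosing: one dose 10 µM, DMSO 0.25% final; times: 24 h exposure, 30 °C; measured by: OD at 615 nm; read-out basis: growth inhibition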

Test [2] can be described thus: Restrictive medium S. cerevisiae growth inhibition, OD615, pilot screen of yeast lifespan reduction project, restrictive growth control (AID 706;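 active = growth inhibition above a set limit, 3 SD over mean compound inhibition, in both replicates, cut at about 43% in these data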;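 note: modified DeaD lifespan yeast strain shifted to restrictive glucose medium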). The following applies: OD615, 48 h, at 10 µM, hits give high values. The method in brief: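 material = engineered S. cerevisiae DeaD strain | buffer or medium = glucose-based CSMM-D restrictive medium | dosing = one concentration, 10 µM final, 0.25% DMSO | schedule = 4 h pre-growth plus 48 h compound exposure, 30 °C | detection = OD615 absorbance reading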

A short description of test [3]: viability gain of MRP-1-high H69AR cells under doxorubicin, pilot screen, MRP-1 activator project, CellTiter-Glo, duplicate (AID 807;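 active = viability increase at or above a cutoff of the median across tested compounds plus 3 SD, cut at about 8.5% in these data, passing the limit was not always enough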;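 note: compound pretreatment 18-22 h then 72 h combined with doxorubicin; 0% = doxorubicin alone and 100% = vehicle without doxorubicin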). Particulars: H69AR viability with doxorubicin, CellTiter-Glo luminescence; at 10 µM; hits give high values. Background: ATP-based viability assays read luminescence as a measure of living cells.
Test [4] can be described thus: growth suppression of beta-catenin knockout HCT116, pilot screen, human colon tumor cells (AID 823;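 active = cell viability at or below a set limit in both duplicate runs, the limit being the all-compound median minus 4 SD, cut at about 23% in these data, passing the limit was not always enough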;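 note: 0% = wells killed by 20 µM Hyamine and 100% = untreated DMSO cell wells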). Particulars: CellTiter-Glo, 60 h, at 10 µM, hits give low values.
The nature of test [5]: growth suppression of PTEN-deleted HCT116, pilot screen, cell-based, HCT116 clonal line, CellTiter-Glo (AID 824;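 active = viability at or below 27.92% in each of two runs, the all-compound median minus 4 SD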;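 note: 0% = 20 µM Hyamine control and 100% = vehicle cell control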). The following applies: 60 h, at 10 µM, hits give low values.
Test [6] can be described thus: inhibitors of the yeast RAM network, pilot screen, dse1pr::URA3 reporter, 5-FOA selection (AID 869;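 active = inhibition over a set limit, the all-compound mean plus 3 SD, in both replicate runs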;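 note: 0% = DMSO wells with no growth and 100% = 10 µM 1-NA-PP1 with full growth; RAM network block rescues cells from 5-FOA so hits raise OD615 growth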). The following applies: S. cerevisiae dse1pr::URA3 5-FOA growth, OD615, 2 d; at 10 µM; hits give high values; strain carries analog-sensitive mutant Cbk1 kinase.
Test [7] can be described thus: RAM signaling pathway blockade in yeast – S. cerevisiae, Pdr1DBD-CYC8 efflux-inhibited sensitized strain, primary screen (AID 1298).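 Note: 0% = DMSO untreated cells without growth and 100% = 10 µM 1-NA-PP1 full growth; higher means more yeast growth rescued from 5-FOA killing.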 The following applies: S. cerevisiae cbk1-as DSE1-URA3 strain, 5-FOA growth OD615, 2 d; at 50 µM; hits give high values.

`N#CCCN1CCN(S(=O)(=O)c2ccc(S(=O)(=O)NC3CC3)cc2)CC1`: the growth inhibition was -10.4% (inactive) in test [1] and -5.2% (inactive) in test [2]. For the same compound, the viability increase in test [3] was 0.24% (inactive). Further, the viability in test [4] is 103% (inactive); in test [5], 99.6% (inactive). Also, the inhibition in test [6] is 0.68% (inactive). Moreover, the RAM network inhibition in test [7] was 3.16% (inactive).

Take `Cc1c(C(=O)N2CCCc3ccccc32)sc2nc(-c3ccccc3)cn12`: the results for the growth inhibition in test [1] and in test [2] were -8.77% (inactive) and 0.195% (inactive), respectively. In test [3], the viability increase is -2.82% (inactive). Moreover, the viability was 65.9% (inactive) in test [4] and 68.4% (inactive) in test [5]. Besides, the inhibition in test [6] was 2.46% (inactive). Further, the RAM network inhibition in test [7] was 5.58% (inactive).

`O=C(C(Cc1ccccc1)n1cccc1)N1CCc2ccccc21` (stereo not given): the growth inhibition in test [1] was -16.3% (inactive); in test [2], -9.65% (inactive). Further, the viability increase in test [3] was -3.05% (inactive). Moreover, the results for the viability in test [4] and in test [5] were 81.2% (inactive) and 68.2% (inactive), respectively. Besides, in test [6], the inhibition is 2.29% (inactive). In addition, the RAM network inhibition in test [7] was 3.93% (inactive).

Consider `CCC(C)NC(=O)CCS(=O)(=O)c1ccc2c(c1)n(C)c(=O)c(=O)n2C` (stereo not given), for which the growth inhibition in test [1] is -2.86% (inactive); in test [2], 4.93% (inactive). In addition, in test [3], the viability increase is -0.01% (inactive). Also, the values for the viability in test [4] and in test [5] were 103% (inactive) and 99.1% (inactive), respectively. Besides, the inhibition in test [6] is 3% (inactive). For the same compound, in test [7], the RAM network inhibition was 3.76% (inactive).

Turning to `O=C(C1CCCN(S(=O)(=O)c2cccc3cccnc23)C1)N1CCc2ccccc21` (stereo not given), the values for the growth inhibition in test [1] and in test [2] were -2.7% (inactive) and -3.75% (inactive), respectively. Also, the viability increase in test [3] was -5.63% (inactive). The viability was 68.7% (inactive) in test [4] and 66.7% (inactive) in test [5]. For the same compound, the inhibition in test [6] is 1.5% (inactive). In addition, in test [7], the RAM network inhibition was 3.58% (inactive).

For `Cc1ccc(C)c(N(C)S(=O)(=O)c2cccc3nsnc23)c1`, the growth inhibition in test [1] is -6.8% (inactive); in test [2] it was -6.89% (inactive). In test [3], the viability increase was -3.51% (inactive). The viability in test [4] is 79.5% (inactive); in test [5], 75.5% (inactive). Moreover, in test [6], the inhibition was 0.92% (inactive). Moreover, the RAM network inhibition in test [7] is 7.63% (inactive).

For the compound `Cc1ccc(C(=O)CSC2=NC(N)=C(C#N)C3(CCCCC3)C2C(N)=O)cc1` (stereo not given), the results for the growth inhibition in test [1] and in test [2] were 17.7% (inactive) and 51% (active), respectively. In addition, in test [3], the viability increase is -4.6% (inactive). For the same compound, the viability in test [4] was 89.6% (inactive); in test [5] it was 97.6% (inactive). Besides, the inhibition in test [6] is 0.27% (inactive). Moreover, the RAM network inhibition in test [7] is 9.3% (inactive).

Regarding `CCc1cc(C(=O)COc2ccccc2F)c(O)cc1O`, the values for the growth inhibition in test [1] and in test [2] were -11.9% (inactive) and 11.9% (inactive), respectively. Besides, the viability increase in test [3] is -2.43% (inactive). The values for the viability in test [4] and in test [5] were 96.1% (inactive) and 99.5% (inactive), respectively. The inhibition in test [6] was -0.155% (inactive). Moreover, the RAM network inhibition in test [7] was -0.21% (inactive).

`N#Cc1cnn(CC2CCCCC2)c1N`: the figures for the growth inhibition in test [1] and in test [2] were -15.6% (inactive) and -8.75% (inactive), respectively. In addition, the viability increase in test [3] was -0.89% (inactive). Moreover, the viability in test [4] is 89.4% (inactive); in test [5], 93.2% (inactive). In test [6], the inhibition is 1.57% (inactive). Also, the RAM network inhibition in test [7] is 3.68% (inactive).

With `Cc1ccc(-c2nc(CS(=O)CC(=O)NCc3ccccc3)c(C)o2)cc1` (stereo not given), the growth inhibition in test [1] is 2.69% (inactive); in test [2], -1.83% (inactive). Moreover, in test [3], the viability increase was -2.84% (inactive). Also, the results for the viability in test [4] and in test [5] were 98.2% (inactive) and 89.5% (inactive), respectively. Besides, the inhibition in test [6] is 0.175% (inactive). Also, in test [7], the RAM network inhibition was 6.78% (inactive).

As for `Cn1c(=O)c2c(nc(CN3CCCCC3)n2Cc2c(F)cccc2Cl)n(C)c1=O`, the growth inhibition in test [1] is -2.88% (inactive); in test [2], -10.9% (inactive). Moreover, the viability increase in test [3] is -2.22% (inactive). Moreover, the viability in test [4] is 102% (inactive); in test [5], 93.2% (inactive). Moreover, in test [6], the inhibition was 3.12% (inactive). Also, the RAM network inhibition in test [7] is 4.38% (inactive).

With `CC1CCN(C(=O)CN2C(=O)C(=O)c3ccccc32)CC1`, the results for the growth inhibition in test [1] and in test [2] were 3.92% (inactive) and -0.215% (inactive), respectively. In test [3], the viability increase was -5.16% (inactive). The viability is 100% (inactive) in test [4] and 97.1% (inactive) in test [5]. In test [6], the inhibition is 1.33% (inactive). Besides, the RAM network inhibition in test [7] is 3.27% (inactive).

In the case of `CCOC(=O)C1=C(C)NC(=O)CC1c1cc2c(cc1Br)OCO2` (stereo not given), the growth inhibition is 1.83% (inactive) in test [1] and -5.8% (inactive) in test [2]. Further, in test [3], the viability increase is -4.4% (inactive). In addition, the viability is 96.6% (inactive) in test [4] and 90.6% (inactive) in test [5]. For the same compound, the inhibition in test [6] is 1.44% (inactive). In addition, the RAM network inhibition in test [7] was 6.81% (inactive).

Consider `Cn1c(C(=O)N2CCN(Cc3ccccc3)CC2)cc2c(=O)n(C)c3ccccc3c21`, for which the results for the growth inhibition in test [1] and in test [2] were 7.94% (inactive) and 3.57% (inactive), respectively. Besides, in test [3], the viability increase was -4.21% (inactive). For the same compound, the viability in test [4] and in test [5] was 74.8% (inactive) in each case. In addition, the inhibition in test [6] was 0.905% (inactive). Further, in test [7], the RAM network inhibition is 1.37% (inactive).

Regarding `CC(=O)c1ccc(OCC(O)Cn2nnc3ccccc32)cc1` (stereo not given), the growth inhibition in test [1] was -15.7% (inactive); in test [2], -1.76% (inactive). Besides, the viability increase in test [3] is 0.2% (inactive). The viability in test [4] is 87.6% (inactive); in test [5], 97.9% (inactive). The inhibition in test [6] is 0.455% (inactive). Moreover, in test [7], the RAM network inhibition was 7.79% (inactive).
